This is an account of results in ChEMBL document CHEMBL3046847, “Synthesis and in vitro antiproliferative activity of novel 12(H)-quino[3,4-b][1,4]benzothiazine derivatives” (Med Chem Res, 2013).

Structures are written as SMILES. ≈ marks a conversion by molar mass, not a printed value.

For experiment [1], the system named is SNB-19. Kind of experiment: Cytotoxicity against Homo sapiens (human) SNB19 cells assessed as cell viability after 72 hr by WST-1 assay. Format: functional, cell-based. The method, boiled down: (§1)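 Cells grown in D-MEM with 12 % FCS, streptomycin and penicillin at 37 °C, 5 % CO2, seeded at 1×10^4 cells/well. Exposed to compounds at 0–100 μg/ml for 72 h, then incubated with WST-1 for 2 h. Absorbance was read at 450 nm against a background control. Values are means of at least two independent experiments run in triplicate.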

For experiment [2], the system named is C32. Briefly: Cytotoxicity against Homo sapiens (human) C32 cells assessed as cell viability after 72 hr by WST-1 assay. Format: functional, cell-based. The method, boiled down: as §1
[3] abbreviates: Homo sapiens, C32, 72 h, read-out: IC50.
Setting [4] is: Homo sapiens, SNB-19, 72 h, read-out: IC50.

Consider `Fc1ccc2c(c1)Sc1cnc3ccccc3c1N2`, for which the IC50 result in experiment [1] (snb-19) is “Not Active”; in experiment [2] (setting [3]) it was 9.4 µg/mL (≈ 35 µM).

As for `c1cnc2c(c1)Nc1c(cnc3ccccc13)S2`, the IC50 in experiment [1] (setting [4]) was 10.2 µg/mL (≈ 40.6 µM); in experiment [2] (setting [3]), 8.7 µg/mL (≈ 34.6 µM).

As to `Fc1ccc2c(c1)Sc1cnc3ccccc3c1N2CCN1CCCCC1`, the values for the IC50 in experiment [1] (setting [4]) and in experiment [2] (setting [3]) were 12.4 µg/mL (≈ 32.7 µM) and 7 µg/mL (≈ 18.4 µM), respectively.

As to `Cc1ccc2c(c1)Sc1cnc3ccccc3c1N2CCN1CCCCC1`, the half-maximal inhibitory concentration (IC50) in experiment [1] (setting [4]) was determined as 6.6 µg/mL (≈ 17.6 µM); in experiment [2] (setting [3]), 6.9 µg/mL (≈ 18.4 µM).

As for `Cc1ccc2c(c1)Sc1cnc3ccccc3c1N2`, the IC50 entry is “Not Active” in experiment [1] (snb-19) and 8.7 µg/mL (≈ 32.9 µM) in experiment [2] (setting [3]).

Consider `c1cnc2c(c1)N(CCN1CCCCC1)c1c(cnc3ccccc13)S2`, for which the IC50 in experiment [1] (setting [4]) amounted to 7.3 µg/mL (≈ 20.1 µM); in experiment [2] (setting [3]), 7.9 µg/mL (≈ 21.8 µM).

On to `Brc1ccc2c(c1)Sc1cnc3ccccc3c1N2`, for which the IC50 result is “Not Active” in experiment [1] (snb-19) and 8.6 µg/mL (≈ 26.1 µM) in experiment [2] (setting [3]).

As for `Cc1cccc2c1Nc1c(cnc3ccccc13)S2`, the IC50 entry in experiment [1] (snb-19) and in experiment [2] (c32) was “Not Active” each time.

`Clc1ccc2c(c1)Sc1cnc3ccccc3c1N2`: the IC50 result in experiment [1] (snb-19) was “Not Active”; in experiment [2] (setting [3]) it was 7.8 µg/mL (≈ 27.4 µM).

Regarding `c1ccc2c(c1)Nc1c(cnc3ccccc13)S2`, the IC50 is 9.6 µg/mL (≈ 38.3 µM) in experiment [1] (setting [4]) and 8.9 µg/mL (≈ 35.6 µM) in experiment [2] (setting [3]).

Regarding `c1ccc2c(c1)Sc1cnc3ccccc3c1N2CCN1CCCCC1`, the IC50 came out at 6.7 µg/mL (≈ 18.5 µM) in experiment [1] (setting [4]) and 5.6 µg/mL (≈ 15.5 µM) in experiment [2] (setting [3]).

In the case of `CN(C)CCCN1c2cccnc2Sc2cnc3ccccc3c21`, the IC50 in experiment [1] (setting [4]) is 8.2 µg/mL (≈ 24.4 µM); in experiment [2] (setting [3]) it was 6.5 µg/mL (≈ 19.3 µM).
